The values below come from ChEMBL document CHEMBL1137637, “Quinuclidine derivatives as potential antiparasitics” (Antimicrob Agents Chemother, 2007).

In brackets after ≈: the same amount, converted by molar mass. Bounds are passed on as bounds.

For assay [1], the target named is T1, Farnesyltransferase, putative (Leishmania major, UniProt Q4Q5W4).
T1 sequence (Q4Q5W4 whole entry): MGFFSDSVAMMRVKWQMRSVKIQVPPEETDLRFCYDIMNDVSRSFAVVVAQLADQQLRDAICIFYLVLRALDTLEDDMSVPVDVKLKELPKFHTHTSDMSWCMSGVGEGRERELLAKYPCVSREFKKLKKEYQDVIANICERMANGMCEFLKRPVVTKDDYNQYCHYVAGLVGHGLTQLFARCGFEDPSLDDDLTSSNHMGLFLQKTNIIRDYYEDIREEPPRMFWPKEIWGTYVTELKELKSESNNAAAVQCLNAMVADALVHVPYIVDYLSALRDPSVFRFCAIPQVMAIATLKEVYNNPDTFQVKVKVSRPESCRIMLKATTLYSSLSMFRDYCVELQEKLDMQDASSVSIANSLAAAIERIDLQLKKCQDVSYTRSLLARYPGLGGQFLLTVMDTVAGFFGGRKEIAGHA
Description: Inhibition of Leishmania major recombinant squalene synthase expressed in Escherichia coli by liquid scintillation counter. Put shortly: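 Soluble E. coli extract expressing L. major SQS truncated by 16 N-terminal and 40 C-terminal residues. Buffer: 50 mM phosphate pH 7.4, 20 mM MgCl2, 5 mM CHAPS, 1% Tween 80, 10 mM DTT, BSA, 0.25 mM NADPH, and a glucose-6-phosphate/G6PDH regenerating system. Substrate 0.5 μM radiolabelled farnesyl pyrophosphate. Squalene band counted by scintillation. IC50 from hyperbolic plot of five concentrations in duplicate, usually run twice.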

Assay [2] relates to Leishmania amazonensis. Description: Antileishmanial activity against Leishmania mexicana amazonensis promastigotes by trypan blue exclusion method. The class given is functional, organism-based. Put shortly: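 L. mexicana amazonensis promastigotes cultured in liver infusion-tryptose medium with lactalbumin and 10% FCS at 26°C, unagitated. Cultures started at 2 × 10⁶ cells/ml and drug added at 0.5–1 × 10⁷ cells/ml. Density counted by electronic particle counter and hemocytometer. Viability by trypan blue exclusion. Triplicate growth experiments.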

For assay [3], the system named is Leishmania amazonensis. Description: Inhibition of sterol biosynthesis in Leishmania mexicana amazonensis promastigotes assessed as reduction in endogenous cholesta-5,7,24-trien-3beta-ol level at 3 uM after 96 hrs by gas-liquid chromatography. It is filed as functional. The arrangement: scale not given: the % may be the effect or the level left. Put shortly: (§1)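 L. mexicana promastigotes exposed to compound for 96 h. Total lipids extracted and neutral sterols separated from polar lipids by silicic acid column chromatography. Sterols analysed by TLC and by quantitative capillary gas-liquid chromatography with mass spectrometry. Composition expressed as mass % of free sterols, compared with untreated control.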

Assay [4] has as its system Leishmania amazonensis. Description: Inhibition of sterol biosynthesis in Leishmania mexicana amazonensis promastigotes assessed as reduction in endogenous cholesta-5,7,24-trien-3beta-ol level at 1 uM after 96 hrs by gas-liquid chromatography. It is filed as functional. The arrangement: scale not given: the % may be the effect or the level left. Put shortly: as §1
Assay [5] concerns Leishmania amazonensis. Description: Inhibition of sterol biosynthesis in Leishmania mexicana amazonensis promastigotes assessed as reduction in exogenous cholesterol level at 1 uM after 96 hrs by gas-liquid chromatography. It is filed as functional. More on the design: scale not given: the % may be the effect or the level left. Put shortly: as §1
For assay [6], the system named is Leishmania amazonensis. Description: Inhibition of sterol biosynthesis in Leishmania mexicana amazonensis promastigotes assessed as reduction in endogenous 5-dehydro episterol level at 1 uM after 96 hrs by gas-liquid chromatography. The class given is functional. The arrangement: scale not given: the % may be the effect or the level left. Put shortly:
as §1

The subject of assay [7] is Leishmania amazonensis. Description: Inhibition of sterol biosynthesis in Leishmania mexicana amazonensis promastigotes assessed as reduction in endogenous episterol level at 1 uM after 96 hrs by gas-liquid chromatography. The class given is functional. More on the design: scale not given: the % may be the effect or the level left. Put shortly: as §1
Assay [8] concerns Leishmania amazonensis. Description: Inhibition of sterol biosynthesis in Leishmania mexicana amazonensis promastigotes assessed as reduction in exogenous cholesterol level at 3 uM after 96 hrs by gas-liquid chromatography. It is filed as functional. The arrangement: scale not given: the % may be the effect or the level left. Put shortly: as §1
Assay [9] concerns Leishmania amazonensis. Description: Inhibition of sterol biosynthesis in Leishmania mexicana amazonensis promastigotes assessed as reduction in endogenous 5-dehydro episterol level at 3 uM after 96 hrs by gas-liquid chromatography. The class given is functional. The arrangement: scale not given: the % may be the effect or the level left. Put shortly:
as §1

Assay [10] deals with Leishmania amazonensis. Description: Inhibition of sterol biosynthesis in Leishmania mexicana amazonensis promastigotes assessed as reduction in endogenous episterol level at 3 uM after 96 hrs by gas-liquid chromatography. It is filed as functional. More on the design: scale not given: the % may be the effect or the level left. Put shortly:
as §1

A further assay relates to Leishmania donovani. Description: Antileishmanial activity against Leishmania donovani MHOM/ET/67/L82 axenic amastigotes after 72 hrs by resazurin assay. It is filed as functional, organism-based. The settings on record: MHOM/ET/67/L82, 72 h. Put shortly:
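L. donovani MHOM/ET/67/L82 amastigotes grown axenically at 37°C in synthetic minimal medium at pH 5.4 with 10% heat-inactivated FBS under 5% CO2. 1 × 10⁵ amastigotes per well with seven threefold dilutions, 30 to 0.041 μg/ml. After 72 h, resazurin added for 2–4 h more. Fluorescence read at ex 536/em 588 nm. IC50 taken from sigmoidal curve. Run in duplicate, with an independent repeat for actives.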
(In general: Resazurin is reduced to fluorescent resorufin, in cell work by metabolically active cells.)

The next assay deals with L6. Description: Cytotoxicity against rat L6 cells after 72 hrs by resazurin assay. It is filed as cell-based. The settings on record: L6, 72 h. Put shortly: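 L-6 cells seeded at 4 × 10⁴ cells/ml in RPMI 1640 with 10% FBS and 2 mM L-glutamine. After 24 h, medium replaced with serial drug dilution and incubated for 72 h at 37°C in 5% CO2. Resazurin added for 2–4 h, fluorescence read at ex 536/em 588 nm. IC50 from sigmoidal curve. Duplicate, with an independent repeat for actives.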

Another assay has as its system Trypanosoma cruzi. Description: Antitrypanosomal activity against trypomastigotes of Trypanosoma cruzi Tulahuen C2C4 containing lacZ gene in rat L6 cells after 4 days by chlorophenol red-beta-D-galactopyranoside/Nonidet assay. The class given is functional, organism-based. The settings on record: Tulahuen C2C4, L6, 96 h. Put shortly: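 L-6 rat myoblasts seeded at 2,000 cells/well in RPMI 1640 with 10% FBS and 2 mM L-glutamine. After 24 h, 5,000 T. cruzi Tulahuen C2C4 lacZ trypomastigotes added with serial drug dilution. Incubated at 37°C in 5% CO2 for 4 days. CPRG/Nonidet substrate added and colour read at 540 nm after 2–4 h. IC50 from sigmoidal curve. Duplicate determinations.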

Assay [11] relates to Trypanosoma brucei rhodesiense. Description: Trypanocidal activity against Trypanosoma brucei rhodesiense STIB 900 bloodstream form after 72 hrs by resazurin assay. The settings on record: STIB 900, 72 h. The class given is functional, organism-based. Put shortly: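 T. b. rhodesiense STIB 900 bloodstream forms in MEM with 2-mercaptoethanol and 15% heat-inactivated horse serum, with serial drug dilutions. Incubated 72 h at 37°C in 5% CO2. Resazurin added for 2–4 h more, fluorescence read at ex 536/em 588 nm. IC50 from sigmoidal curve. Duplicate, with an independent repeat for actives.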

The test system of a further assay is Plasmodium falciparum. Description: Antiplasmodial activity after 48 hrs against chloroquine and pyrimethamine-resistant Plasmodium falciparum K1 in human erythrocytes by [3H]hypoxanthine uptake. It is filed as functional, organism-based. Put shortly:
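P. falciparum K1 in human red cells in RPMI 1640 with 5% Albumax, exposed to serial drug dilutions. Incubated 48 h at 37°C under reduced oxygen, then 0.5 μCi [³H]hypoxanthine per well for 24 h more. Cells harvested onto glass-fibre filters and counted by scintillation. Result expressed as % of untreated control, with IC50 from sigmoidal curve. Duplicate, plus an independent repeat for actives.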

Assay [12] relates to Leishmania amazonensis. Description: Inhibition of sterol biosynthesis in Leishmania mexicana amazonensis promastigotes assessed as reduction in endogenous cholesta-7,24-dien-3beta-ol level at 1 uM after 96 hrs by gas-liquid chromatography. It is filed as functional. More on the design: scale not given: the % may be the effect or the level left. Put shortly: as §1
Assay [13] concerns Leishmania amazonensis. Description: Inhibition of sterol biosynthesis in Leishmania mexicana amazonensis promastigotes assessed as reduction in endogenous cholesta-7,24-dien-3beta-ol level at 3 uM after 96 hrs by gas-liquid chromatography. More on the design: scale not given: the % may be the effect or the level left. The class given is functional. Put shortly: as §1
The subject of assay [14] is Leishmania amazonensis. Description: Inhibition of sterol biosynthesis in Leishmania mexicana amazonensis promastigotes assessed as reduction in exogenous cholesterol level at 10 uM after 96 hrs by gas-liquid chromatography. The class given is functional. The arrangement: scale not given: the % may be the effect or the level left. Put shortly: as §1
Assay [15] is described as follows: Inhibition of Leishmania mexicana squalene synthase.
Assay [16] concerns the target T2, Farnesyltransferase, putative (Trypanosoma cruzi (strain CL Brener), UniProt Q4CXF7).
T2 sequence (Q4CXF7 whole entry): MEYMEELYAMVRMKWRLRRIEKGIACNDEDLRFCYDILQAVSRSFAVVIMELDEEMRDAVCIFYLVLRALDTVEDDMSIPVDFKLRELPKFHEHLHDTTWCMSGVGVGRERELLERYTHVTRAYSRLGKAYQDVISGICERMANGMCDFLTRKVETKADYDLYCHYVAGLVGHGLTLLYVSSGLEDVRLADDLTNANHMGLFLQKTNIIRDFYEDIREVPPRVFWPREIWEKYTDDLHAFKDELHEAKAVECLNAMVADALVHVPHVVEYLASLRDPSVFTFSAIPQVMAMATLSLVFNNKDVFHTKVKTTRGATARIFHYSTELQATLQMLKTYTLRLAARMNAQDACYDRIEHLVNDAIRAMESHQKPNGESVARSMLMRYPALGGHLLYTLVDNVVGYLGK
Description: Inhibition of Trypanosoma cruzi squalene synthase.

In general, IC50 refers to the concentration that gives 50% inhibition. Broadly, the MIC is the smallest concentration in the dilution series that meets the test's criterion for growth inhibition. For the molecule `OC[C@H]1CC2CCN1C[C@@H]2C#Cc1ccc(-c2ccccc2)cc1` (stereo not given in full), the half-maximal inhibitory concentration (IC50) in assay [1] was over 1000 nM; in the assay with Leishmania donovani, 33700 nM; with L6, 11000 nM; with Trypanosoma cruzi, 5800 nM; in assay [11], 500 nM; with Plasmodium falciparum, 1400 nM. Also, the MIC with Leishmania amazonensis [2] amounted to 10 µM (≈ 3.17 µg/mL). For the same molecule, the Activity in the assay on Leishmania amazonensis [3] is 32.7%; with Leishmania amazonensis [4], 20.1%; in the assay on Leishmania amazonensis [5] it was 15.4%; with Leishmania amazonensis [6] it was 49.3%; in the assay with Leishmania amazonensis [7] it was 7.6%; with Leishmania amazonensis [8], 14%. Moreover, the Activity in the assay on Leishmania amazonensis [9] is recorded as 36%; in the assay with Leishmania amazonensis [10], 6.6%; with Leishmania amazonensis [12] it was 7.6%; with Leishmania amazonensis [13], 10.7%; with Leishmania amazonensis [14] it was over 99%.
As a reminder, the Ki is a dissociation constant, usually derived from enzyme kinetics or from competition with a known ligand. On to `OC1(c2ccc(-c3ccccc3)cc2)CN2CCC1CC2` (stereo not given), for which the Ki in assay [15] turned out to be 12 nM; in assay [16] it was 62 nM. Besides, the IC50 in [1] came out at 13 nM. Also, the Activity came out at 17.5% in the assay on Leishmania amazonensis [5]; 65.7% in the assay on Leishmania amazonensis [6]; 16.8% in the assay on Leishmania amazonensis [7]; 39.6% in the assay on Leishmania amazonensis [8]; 39.6% with Leishmania amazonensis [9]; 20.8% with Leishmania amazonensis [10].
As for `OC[C@@H]1CC2CCN1C[C@@H]2C#Cc1ccc(-c2ccccc2)cc1` (stereo not given in full), the IC50 in assay [1] is over 1000 nM; with Leishmania donovani it was 18500 nM; in the assay on L6, 10700 nM; in the assay with Trypanosoma cruzi, 5600 nM; in [11] it was 1200 nM; in the assay on Plasmodium falciparum, 600 nM. This molecule had an MIC in the assay with Leishmania amazonensis [2] of 3 µM (≈ 0.952 µg/mL). The Activity came out at 24.8% with Leishmania amazonensis [3]; 41.7% in the assay with Leishmania amazonensis [4]; 10.3% with Leishmania amazonensis [5]; 36.4% with Leishmania amazonensis [6]; 4.4% in the assay on Leishmania amazonensis [7]; 25.2% in the assay on Leishmania amazonensis [8]. In addition, the Activity with Leishmania amazonensis [9] is 33.7%; in the assay with Leishmania amazonensis [10], 9.3%; in the assay on Leishmania amazonensis [12], 7.2%; with Leishmania amazonensis [13], 7%; in the assay with Leishmania amazonensis [14], over 99%.
